In ChEMBL document CHEMBL1770120 (Eur J Med Chem, 2011):

Key:
[1] = Half life in Sprague-Dawley rat plasma at 5 mg/kg, iv by LC-MS/MS analysis; format: ADME, organism-based; set-up: dose 5 mg/kg, route intravenous
In short: (§1)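 Male Sprague-Dawley rats (200–220 g), five per group, fasted from the evening before dosing until 2 h post-dose. Single i.v. dose of 5 mg/kg in cremophor:ethanol (1:1) diluted with sterile 0.154 M NaCl, given at 10 ml/kg. Plasma sampled 5–1440 min. Plasma kept at -20 °C and assayed by LC-MS-MS after liquid–liquid extraction. Parameters from mean plasma concentrations by non-compartmental analysis.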

[2] = Cytotoxicity against human KB-0528 cells after 72 hrs by SRB assay; format: functional, cell-based; settings: KB-0528, 72 h
In short: (§2)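 Cells grown in RPMI 1640 with 10% FBS at 37 °C under 5% CO2 and seeded at 0.4–1.0 × 10^4 cells/well. Compounds added after 24 h from DMSO stock, at least five concentrations, final DMSO ≤0.1%. Exposure 72 h. Growth read by SRB staining at OD 520 nm. Three experiments, each in quadruplicate. IC50 taken from survival (%) versus concentration curves.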

[3] = test system: Liver microsomes; experiment: (§3) Half life in human liver microsomes; format: ADME, Microsome; settings: microsomes
In short: (§4)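 Test compound at 5 µmol/L with pooled human liver microsomes (0.5 mg/mL) and 1 mM NADPH in 0.1 M potassium phosphate buffer, pH 7.4, at 37 °C. Reactions stopped with acetonitrile at 0, 5, 10, 15, 30 and 60 min. Samples extracted with n-hexane:dichloromethane:isopropanol and spun to remove protein. Remaining parent measured by HPLC-MS (ESI positive).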

[4] = Cytotoxicity against multidrug-resistant human KBR-0530 cells after 72 hrs by SRB assay; format: functional, cell-based; settings: KBR-0530, 72 h; in short: as §2
[5] = test system: Liver microsomes; experiment: (§5) Metabolic stability in human liver microsomes assessed as unchanged remaining compound after 60 mins; format: ADME, Microsome; settings: microsomes, 1 h; in short: as §4
[6] = Mean residence time in Sprague-Dawley rat at 5 mg/kg, iv by LC-MS/MS analysis; format: ADME, organism-based; set-up: dose 5 mg/kg, route intravenous; settings: in vivo; in short: as §1
[7] = Total plasma clearance in Sprague-Dawley rat at 5 mg/kg, iv by LC-MS/MS analysis; format: ADME, organism-based; set-up: dose 5 mg/kg, route intravenous; in short: as §1
[8] = Cytotoxicity against human HL60-0607-2 cells after 72 hrs by SRB assay; format: functional, cell-based; in short: as §2
[9] = Apparent volume of distribution in Sprague-Dawley rat at 5 mg/kg, iv by LC-MS/MS analysis; format: ADME, organism-based; set-up: dose 5 mg/kg, route intravenous; settings: in vivo, read-out: Vz; in short: as §1
[10] = AUC (0 to infinity) in Sprague-Dawley rat at 5 mg/kg, iv by LC-MS/MS analysis; format: ADME, organism-based; set-up: time infinity, dose 5 mg/kg, route intravenous; settings: plasma; in short: as §1
[11] = Cytotoxicity against multidrug-resistant human HL60OR-0604-2 cells after 72 hrs by SRB assay; format: functional, cell-based; in short: as §2
[12] = AUC (0 to t) in Sprague-Dawley rat at 5 mg/kg, iv by LC-MS/MS analysis; format: ADME, organism-based; set-up: dose 5 mg/kg, route intravenous; settings: plasma; in short: as §1
[13] = Cytotoxicity against multidrug-resistant human KBR-0602 cells after 72 hrs by SRB assay; format: functional, cell-based; settings: KBR-0602, 72 h; in short: as §2
[14] = Intrinsic clearance in human liver microsomes; format: ADME, Microsome; in short: as §4
[15] = as §3; format: ADME, Microsome; settings: liver microsomes; in short: as §4
[16] = as §5; format: ADME, Microsome; settings: liver microsomes, read-out: Stability; in short: as §4
[17] = Ratio of compound IC50 to docetaxel IC50 for human HL60-0607-2 cells; format: functional
[18] = Ratio of compound IC50 to docetaxel IC50 for human HL60OR-0604-2 cells; format: functional

SMILES: CC(=O)O[C@@]12CO[C@@H]1C[C@H](O)[C@@]1(C)C(=O)[C@H](O)C3=C(C)[C@@H](OC(=O)[C@H](O)[C@@H](NC(=O)OC(C)(C)CF)c4ccc(F)cc4)C[C@@](O)([C@@H](OC(=O)c4ccccc4)[C@H]21)C3(C)C
- half-life [1]: 5.06 h
- IC50 [2]: 915 pM
- t1/2 [3]: 2.407 h
- IC50 [4]: 232 pM
- Stability [5]: 53.8%
- MRT [6]: 2.13 h
- clearance [7]: 50.3 mL/min/kg
- IC50 [8]: 140 pM
- Vd [9]: 22 L/kg
- AUC(0-inf) [10]: 1660 ng·h/mL
- IC50 [11]: 510 pM
- AUC(0-t) [12]: 1640 ng·h/mL
- IC50 [13]: 194 pM
- CLint scaled [14]: 8.62 mL/min/kg

SMILES: CC(=O)O[C@@]12CO[C@@H]1C[C@H](O)[C@@]1(C)C(=O)[C@H](O)C3=C(C)[C@@H](OC(=O)[C@H](O)[C@@H](NC(=O)OC(C)(C)C(F)F)c4ccc(F)cc4)C[C@@](O)([C@@H](OC(=O)c4ccccc4)[C@H]21)C3(C)C
- half-life [1]: 13.4 h
- IC50 [2]: 397 pM
- t1/2 [3]: 6.08 h
- IC50 [4]: 321 pM
- Stability [5]: 72.4%
- MRT [6]: 4.28 h
- clearance [7]: 25.2 mL/min/kg
- IC50 [8]: 16.8 pM
- Vd [9]: 27.4 L/kg
- AUC(0-inf) [10]: 3360 ng·h/mL
- IC50 [11]: 2080 pM
- AUC(0-t) [12]: 3150 ng·h/mL
- IC50 [13]: 885 pM
- CLint scaled [14]: 3.41 mL/min/kg

SMILES: CC(=O)O[C@@]12CO[C@@H]1C[C@H](O)[C@@]1(C)C(=O)[C@H](O)C3=C(C)[C@@H](OC(=O)[C@H](O)[C@@H](NC(=O)OC(C)(C)C(F)(F)F)c4ccc(F)cc4)C[C@@](O)([C@@H](OC(=O)c4ccccc4)[C@H]21)C3(C)C
- half-life [1]: 8.5 h
- IC50 [2]: 25.9 pM
- half-life [15]: 57.8 h
- IC50 [4]: 332 pM
- remaining at 1 h [16]: 88.5%
- MRT [6]: 2.78 h
- clearance [7]: 21.3 mL/min/kg
- Ratio IC50 [17]: 20
- IC50 [8]: 0.358 pM
- Vd [9]: 15.8 L/kg
- Ratio IC50 [18]: 10
- AUC(0-inf) [10]: 3980 ng·h/mL
- IC50 [11]: 15.5 pM
- AUC(0-t) [12]: 3870 ng·h/mL
- IC50 [13]: 432 pM
- CLint scaled [14]: 0.36 mL/min/kg

SMILES: CC(=O)O[C@@]12CO[C@@H]1C[C@H](O)[C@@]1(C)C(=O)[C@H](O)C3=C(C)[C@@H](OC(=O)[C@H](O)[C@@H](NC(=O)OC(C)(C)CF)c4ccccc4)C[C@@](O)([C@@H](OC(=O)c4ccccc4)[C@H]21)C3(C)C
- half-life [1]: 12.2 h
- IC50 [2]: 506 pM
- IC50 [4]: 32.2 pM
- MRT [6]: 5.62 h
- clearance [7]: 84.8 mL/min/kg
- IC50 [8]: 156 pM
- Vd [9]: 89.7 L/kg
- AUC(0-inf) [10]: 994 ng·h/mL
- IC50 [11]: 958 pM
- AUC(0-t) [12]: 914 ng·h/mL
- IC50 [13]: 792 pM

SMILES: CC(=O)O[C@@]12CO[C@@H]1C[C@H](O)[C@@]1(C)C(=O)[C@H](O)C3=C(C)[C@@H](OC(=O)[C@H](O)[C@@H](NC(=O)OC(C)(C)C(F)(F)F)c4ccccc4)C[C@@](O)([C@@H](OC(=O)c4cccc(F)c4)[C@H]21)C3(C)C
- half-life [1]: 7.62 h
- IC50 [2]: 210 pM
- IC50 [4]: 108 pM
- MRT [6]: 2.13 h
- clearance [7]: 21.3 mL/min/kg
- IC50 [8]: 54.7 pM
- Vd [9]: 13.7 L/kg
- AUC(0-inf) [10]: 3940 ng·h/mL
- IC50 [11]: 191 pM
- AUC(0-t) [12]: 3870 ng·h/mL
- IC50 [13]: 149 pM

SMILES: CC(=O)O[C@@]12CO[C@@H]1C[C@H](O)[C@@]1(C)C(=O)[C@H](O)C3=C(C)[C@@H](OC(=O)[C@H](O)[C@@H](NC(=O)OC(C)(C)CF)c4ccccc4)C[C@@](O)([C@@H](OC(=O)c4cccc(F)c4)[C@H]21)C3(C)C
- half-life [1]: 6.8 h
- IC50 [2]: 248 pM
- IC50 [4]: 66.9 pM
- MRT [6]: 2.3 h
- clearance [7]: 37.7 mL/min/kg
- IC50 [8]: 1.11 pM
- Vd [9]: 22.7 L/kg
- AUC(0-inf) [10]: 2240 ng·h/mL
- IC50 [11]: 2970 pM
- AUC(0-t) [12]: 2190 ng·h/mL
- IC50 [13]: 205 pM

SMILES: CC(=O)O[C@@]12CO[C@@H]1C[C@H](O)[C@@]1(C)C(=O)[C@H](O)C3=C(C)[C@@H](OC(=O)[C@H](O)[C@@H](NC(=O)OC(C)(C)C(F)(F)F)c4ccccc4)C[C@@](O)([C@@H](OC(=O)c4ccccc4)[C@H]21)C3(C)C
- half-life [1]: 9.91 h
- IC50 [2]: 83.4 pM
- IC50 [4]: 694 pM
- MRT [6]: 2.32 h
- clearance [7]: 21 mL/min/kg
- IC50 [8]: 262 pM
- Vd [9]: 18.1 L/kg
- AUC(0-inf) [10]: 3960 ng·h/mL
- IC50 [11]: 410 pM
- AUC(0-t) [12]: 3860 ng·h/mL
- IC50 [13]: 626 pM

SMILES: CC(=O)O[C@@]12CO[C@@H]1C[C@H](O)[C@@]1(C)C(=O)[C@H](O)C3=C(C)[C@@H](OC(=O)[C@H](O)[C@@H](NC(=O)OC(C)(C)C(F)F)c4ccccc4)C[C@@](O)([C@@H](OC(=O)c4ccccc4)[C@H]21)C3(C)C
- half-life [1]: 7.69 h
- IC50 [2]: 282 pM
- IC50 [4]: 332 pM
- MRT [6]: 2.76 h
- clearance [7]: 29.8 mL/min/kg
- IC50 [8]: 176 pM
- Vd [9]: 20.2 L/kg
- AUC(0-inf) [10]: 2930 ng·h/mL
- IC50 [11]: 554 pM
- AUC(0-t) [12]: 2860 ng·h/mL
- IC50 [13]: 369 pM

SMILES: CC(=O)O[C@@]12CO[C@@H]1C[C@H](O)[C@@]1(C)C(=O)[C@H](O)C3=C(C)[C@@H](OC(=O)[C@H](O)[C@@H](NC(=O)OC(C)(C)C(F)F)c4ccccc4)C[C@@](O)([C@@H](OC(=O)c4cccc(F)c4)[C@H]21)C3(C)C
- half-life [1]: 10.2 h
- IC50 [4]: 161 pM
- MRT [6]: 2.4 h
- clearance [7]: 42.5 mL/min/kg
- IC50 [8]: 183 pM
- Vd [9]: 36.2 L/kg
- AUC(0-inf) [10]: 1990 ng·h/mL
- IC50 [11]: 584 pM
- AUC(0-t) [12]: 1930 ng·h/mL
- IC50 [13]: 182 pM

SMILES: CC(=O)O[C@@]12CO[C@@H]1C[C@H](O)[C@@]1(C)C(=O)[C@H](O)C3=C(C)[C@@H](OC(=O)[C@H](O)[C@@H](NC(=O)OC(C)(C)C)c4ccccc4)C[C@@](O)([C@@H](OC(=O)c4ccccc4)[C@H]21)C3(C)C.O.O.O [DOCETAXEL]
- half-life [1]: 7.37 h
- IC50 [2]: 454 pM
- IC50 [4]: 132 pM
- MRT [6]: 3.34 h
- clearance [7]: 125 mL/min/kg
- IC50 [8]: 11.5 pM
- Vd [9]: 78.8 L/kg
- AUC(0-inf) [10]: 667 ng·h/mL
- IC50 [11]: 114 pM
- AUC(0-t) [12]: 646 ng·h/mL
- IC50 [13]: 234 pM
